Source: ChEMBL document CHEMBL3045864, “Fungistatic activity of bicyclo[4.3.0]-γ-lactones” (J Agric Food Chem, 2011)
≈ marks a conversion by molar mass, not a printed value.

Legend:
Type in all cases: functional, organism-based
Fusarium culmorum = assay: Fungistatic activity against Fusarium culmorum AM 282 assessed as effect on diameter of fungal growth zone
How it was run: (§1)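 Agar dilution growth-zone assay. Lactones in DMSO were mixed into sterilized potato dextrose agar (0.01 mL DMSO per 1 mL agar) at final concentrations of 50–300 μg/mL. A fungal mycelium plug was placed on the agar and grown at 27 °C and 60–80% relative humidity. Growth-zone diameters were measured once DMSO-only control colonies reached 5.5–6.0 cm. Inhibition = (1 − Da/Db) × 100%. IC50 was taken from four concentrations, each run in triplicate. DDAC served as reference.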

Fusarium tricinctum = assay: Fungistatic activity against Fusarium tricinctum AM 16 assessed as effect on diameter of fungal growth zone; how it was run: as §1
Fusarium oxysporum = assay: Fungistatic activity against Fusarium oxysporum AM 13 assessed as effect on diameter of fungal growth zone; how it was run: as §1
Aspergillus ochraceus = assay: Fungistatic activity against Aspergillus ochraceus AM 456 assessed as effect on diameter of fungal growth zone; how it was run: as §1
Penicillium citrinum = assay: Fungistatic activity against Penicillium citrinum AM 354 assessed as effect on diameter of fungal growth zone; how it was run: as §1
[1] = Fusarium culmorum, AM 282, read-out: IC50
[2] = Fusarium oxysporum, AM 13, read-out: IC50

Structure (SMILES) | IC50 (Fusarium culmorum; [1]) [µg/mL] | IC50 (Fusarium tricinctum) [µg/mL] | IC50 (Fusarium oxysporum; [2]) [µg/mL] | IC50 (Aspergillus ochraceus) [µg/mL] | IC50 (Penicillium citrinum) [µg/mL] | IC50 (Fusarium culmorum) [µg/mL] | IC50 (Fusarium oxysporum) [µg/mL]
CC1(C)OC(=O)[C@H]2C[C@@H](Br)[C@H](Br)C[C@H]21 (racemic) | 155 (≈ 474 µM) | 191 (≈ 586 µM) | 80.2 (≈ 246 µM) | 121 (≈ 371 µM) | 255 (≈ 782 µM) | – | –
O=C1OC(=O)[C@@H]2CC=CC[C@H]12 | 310 (≈ 2040 µM) | 289 (≈ 1900 µM) | 220 (≈ 1450 µM) | 287 (≈ 1880 µM) | > 350 | – | –
O=C1OC[C@H]2C[C@H]3O[C@H]3C[C@@H]12 (racemic) | 90.4 (≈ 586 µM) | 156 (≈ 1020 µM) | 72.2 (≈ 468 µM) | 141 (≈ 915 µM) | 312 (≈ 2030 µM) | – | –
CC1(C)OC(=O)[C@H]2C[C@@H](O)[C@H](Br)C[C@H]21 (racemic) | 166 (≈ 632 µM) | 162 (≈ 617 µM) | 170 (≈ 648 µM) | 220 (≈ 838 µM) | 212 (≈ 806 µM) | – | –
O=C1OC[C@H]2CCCC[C@@H]12 (racemic) | 147 (≈ 1050 µM) | 222 (≈ 1580 µM) | 314 (≈ 2240 µM) | 187 (≈ 1330 µM) | > 350 | – | –
O=C1OC[C@@H]2CCCC[C@H]12 | 169 (≈ 1210 µM) | – | 261 (≈ 1860 µM) | – | – | – | –
O=C1OC[C@@H]2CC=CC[C@H]12 | 171 (≈ 1240 µM) | – | 222 (≈ 1610 µM) | – | – | – | –
CCCCCCCCCC[N+](C)(C)CCCCCCCCCC.[Cl-] [DIDECYLDIMETHYLAMMONIUM CHLORIDE] | 24.5 | 27.9 | 24.2 | 51.3 | 41.6 | – | –
O=C1OCC2CCC(O)CC12 (racemic) | 121 (≈ 773 µM) | 161 (≈ 1030 µM) | 127 (≈ 811 µM) | 212 (≈ 1360 µM) | > 350 | – | –
O=C1OC[C@@H]2C[C@@H]3O[C@@H]3C[C@H]12 | 59.7 (≈ 387 µM) | – | 51.9 (≈ 337 µM) | – | – | – | –
O=C1OC(=O)C2CCCCC12 (racemic) | 292 (≈ 1890 µM) | 303 (≈ 1960 µM) | 240 (≈ 1560 µM) | 342 (≈ 2220 µM) | > 350 | – | –
CC1(C)OC(=O)[C@H]2C[C@H]3O[C@H]3C[C@H]21 (racemic) | 142 (≈ 777 µM) | 180 (≈ 991 µM) | 95.3 (≈ 523 µM) | 142 (≈ 780 µM) | > 350 | – | –
O=C1OC[C@H]2C[C@@H](Br)[C@H](Br)C[C@@H]12 (racemic) | 81.5 (≈ 274 µM) | 110 (≈ 371 µM) | 30.1 (≈ 101 µM) | 219 (≈ 735 µM) | 306 (≈ 1030 µM) | – | –
CC1(C)OC(=O)[C@H]2CC=CC[C@H]21 (racemic) | 183 (≈ 1100 µM) | 205 (≈ 1230 µM) | 188 (≈ 1130 µM) | 159 (≈ 958 µM) | 274 (≈ 1650 µM) | – | –
O=C1OC[C@@H]2C[C@@H](Br)[C@H](Br)C[C@H]12 | 90.5 (≈ 304 µM) | – | 47.5 (≈ 159 µM) | – | – | – | –
CC1(C)OC(=O)[C@@H]2CCCC[C@@H]21 (racemic) | – | 213 (≈ 1260 µM) | – | 160 (≈ 949 µM) | 292 (≈ 1730 µM) | 134.5 (≈ 799 µM) | 179.1 (≈ 1060 µM)
O=C1OC[C@H]2CCC[C@H](Br)[C@@H]12 (racemic) | 133 (≈ 608 µM) | 173 (≈ 791 µM) | 184 (≈ 840 µM) | 244 (≈ 1120 µM) | 282 (≈ 1290 µM) | – | –
O=C1OC[C@@H]2C[C@@H](Br)[C@H](O)C[C@H]12 (racemic) | 172 (≈ 733 µM) | 211 (≈ 898 µM) | 141 (≈ 600 µM) | 141 (≈ 599 µM) | 292 (≈ 1240 µM) | – | –
CC1(C)OC(=O)[C@@H]2CCCC[C@@H]21 | 121 (≈ 717 µM) | – | 162 (≈ 965 µM) | – | – | – | –
O=C1OC[C@H]2CC=CC[C@@H]12 (racemic) | 184 (≈ 1330 µM) | 221 (≈ 1600 µM) | 282 (≈ 2040 µM) | 171 (≈ 1240 µM) | > 350 | – | –
